# From paper PMC2190579 (The Journal of Cell Biology, 2001)
# B1: vitronectin: human vitronectin purchased from Calbiochem, coated on latex beads (protein, UniProt P04004 20-478, looked up)
# Vitronectin: DQESCKGRCTEGFNVDKKCQCDELCSYYQSCCTDYTAECKPQVTRGDVFTMPEDEYTVYDDGEEKNNATVHEQVGGPSLTSDLQAQSKGNPEQTPVLKPEEEAPAPEVGASKPEGIDSRPETLHPGRPQPPAEEELCSGKPFDAFTDLKNGSLFAFRGQYCYELDEKAVRPGYPKLIRDVWGIEGPIDAAFTRINCQGKTYLFKGSQYWRFEDGVLDPDYPRNISDGFDGIPDNVDAALALPAHSYSGRERVYFFKGKQYWEYQFQHQPSQEECEGSSLSAVFEHFAMMQRDSWEDIFELLFWGRTSAGTRQPQFISRDWHGVPGQVDAAMAGRIYISGMAPRPSLAKKQRFRHRNRKGYRSQRGHSRGRNQNSRRPSRATWLSLFSSEESNLGANNYDDYRMDWLVPATCEPIQSVFFFSGDKYYRVNLRTRRVDTVDPPYPRSIAQYWLGCPAPGHL
# modifications: coated on latex beads
# Legend:
# wild-type P2Y2R [1] = assay: FAK phosphorylation in 1321N1 transfectants; format: cell-based, human
# wild-type P2Y2R [2] = assay: ERK1/2 phosphorylation in 1321N1 transfectants; format: cell-based, human
# Outline: (§1)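 1321N1 astrocytoma cells stably expressing HA-tagged P2Y2R (retroviral pLXSN, G418-selected) were grown to 80% confluence and serum-starved 24 h at 37°C. They were preincubated 30 min with buffer or 10 μM BAPTA-AM, then given 100 μM UTP. Lysates were run on 7.5% SDS-PAGE and immunoblotted for phospho-p42/p44 ERK1/2. Chemiluminescence was quantitated and normalised by reprobing for total ERK1/2.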
# [3] = target: αVβ3 integrin (human (endogenous in K562)) (UniProt P06756); assay: ligand-coated bead binding to cells
# αVβ3 integrin (human (endogenous in K562)), sequence (P06756 31-1048, chain 1 of 2): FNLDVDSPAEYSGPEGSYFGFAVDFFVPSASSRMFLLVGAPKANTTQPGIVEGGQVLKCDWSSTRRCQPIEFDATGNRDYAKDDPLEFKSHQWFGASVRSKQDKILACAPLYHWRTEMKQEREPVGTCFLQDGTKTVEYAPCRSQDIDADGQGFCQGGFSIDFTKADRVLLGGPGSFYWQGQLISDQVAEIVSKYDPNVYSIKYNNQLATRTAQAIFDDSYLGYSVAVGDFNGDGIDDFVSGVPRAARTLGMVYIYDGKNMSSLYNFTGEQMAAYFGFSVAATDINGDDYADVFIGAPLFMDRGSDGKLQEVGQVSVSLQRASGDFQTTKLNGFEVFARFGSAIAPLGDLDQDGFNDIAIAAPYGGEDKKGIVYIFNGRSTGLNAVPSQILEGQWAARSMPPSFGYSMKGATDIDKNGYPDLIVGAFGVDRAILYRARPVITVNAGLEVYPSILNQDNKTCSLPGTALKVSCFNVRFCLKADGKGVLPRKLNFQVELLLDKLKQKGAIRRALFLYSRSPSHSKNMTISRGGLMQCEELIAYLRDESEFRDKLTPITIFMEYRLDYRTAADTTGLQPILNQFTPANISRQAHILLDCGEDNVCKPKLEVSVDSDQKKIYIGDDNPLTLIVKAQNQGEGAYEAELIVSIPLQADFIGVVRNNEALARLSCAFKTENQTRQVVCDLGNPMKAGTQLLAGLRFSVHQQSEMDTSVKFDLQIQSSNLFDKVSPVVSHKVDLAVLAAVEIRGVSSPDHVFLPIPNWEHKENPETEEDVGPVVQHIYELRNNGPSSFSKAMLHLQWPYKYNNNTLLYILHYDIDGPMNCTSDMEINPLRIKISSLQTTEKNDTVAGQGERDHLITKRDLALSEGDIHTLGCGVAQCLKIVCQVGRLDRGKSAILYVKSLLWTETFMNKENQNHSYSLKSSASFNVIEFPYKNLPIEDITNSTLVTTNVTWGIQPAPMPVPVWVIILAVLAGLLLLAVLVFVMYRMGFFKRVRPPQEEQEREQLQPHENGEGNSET
# αVβ3 integrin (human (endogenous in K562)), sequence (P05106 27-788, chain 2 of 2, further chain): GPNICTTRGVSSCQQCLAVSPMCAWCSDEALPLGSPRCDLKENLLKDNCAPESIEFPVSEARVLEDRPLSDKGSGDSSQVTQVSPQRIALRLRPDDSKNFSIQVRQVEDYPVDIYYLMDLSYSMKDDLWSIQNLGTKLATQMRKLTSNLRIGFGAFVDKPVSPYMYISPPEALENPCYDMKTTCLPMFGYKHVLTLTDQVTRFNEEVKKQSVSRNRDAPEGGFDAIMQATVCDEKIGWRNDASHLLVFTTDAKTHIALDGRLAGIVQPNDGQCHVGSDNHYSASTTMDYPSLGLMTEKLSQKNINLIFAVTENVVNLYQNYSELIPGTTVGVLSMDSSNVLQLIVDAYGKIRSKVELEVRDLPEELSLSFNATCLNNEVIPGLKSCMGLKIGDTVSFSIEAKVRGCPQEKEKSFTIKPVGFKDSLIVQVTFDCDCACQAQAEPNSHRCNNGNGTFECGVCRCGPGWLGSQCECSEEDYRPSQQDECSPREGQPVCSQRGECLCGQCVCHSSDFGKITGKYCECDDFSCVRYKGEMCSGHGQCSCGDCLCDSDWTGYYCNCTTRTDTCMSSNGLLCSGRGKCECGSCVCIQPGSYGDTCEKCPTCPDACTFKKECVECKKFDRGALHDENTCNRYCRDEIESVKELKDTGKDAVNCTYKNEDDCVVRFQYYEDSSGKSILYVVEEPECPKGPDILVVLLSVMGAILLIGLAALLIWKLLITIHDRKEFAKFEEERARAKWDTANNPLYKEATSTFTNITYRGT
# [4] = target: αVβ5 integrin (human (endogenous in K562)) (UniProt P06756); assay: ligand-coated bead binding to cells
# αVβ5 integrin (human (endogenous in K562)), sequence (P06756 31-1048, chain 1 of 2): as the sequence (P06756 31-1048, chain 1 of 2) above
# αVβ5 integrin (human (endogenous in K562)), sequence (P18084 24-799, chain 2 of 2, further chain): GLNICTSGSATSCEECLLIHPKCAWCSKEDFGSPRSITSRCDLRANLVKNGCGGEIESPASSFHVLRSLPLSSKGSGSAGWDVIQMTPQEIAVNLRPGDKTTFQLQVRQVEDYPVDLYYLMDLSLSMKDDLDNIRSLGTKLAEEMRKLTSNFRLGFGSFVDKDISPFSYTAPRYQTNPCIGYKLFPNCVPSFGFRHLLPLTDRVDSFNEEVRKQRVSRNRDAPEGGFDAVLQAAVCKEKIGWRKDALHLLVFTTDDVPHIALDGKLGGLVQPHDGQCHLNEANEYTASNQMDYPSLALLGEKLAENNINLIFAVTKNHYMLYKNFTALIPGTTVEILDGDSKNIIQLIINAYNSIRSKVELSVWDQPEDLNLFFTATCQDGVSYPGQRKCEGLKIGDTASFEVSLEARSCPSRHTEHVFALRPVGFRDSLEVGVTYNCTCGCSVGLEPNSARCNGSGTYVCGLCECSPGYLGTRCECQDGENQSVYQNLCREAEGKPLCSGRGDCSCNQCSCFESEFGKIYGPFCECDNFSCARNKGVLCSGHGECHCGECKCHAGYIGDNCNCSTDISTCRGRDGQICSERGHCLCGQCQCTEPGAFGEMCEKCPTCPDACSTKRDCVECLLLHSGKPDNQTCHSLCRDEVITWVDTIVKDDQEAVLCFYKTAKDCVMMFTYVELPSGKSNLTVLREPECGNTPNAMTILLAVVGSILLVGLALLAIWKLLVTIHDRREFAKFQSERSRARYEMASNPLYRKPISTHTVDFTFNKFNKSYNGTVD
# P2Y2R (wild-type) = assay: Calcium mobilization; format: cell-based, human
# [5] = target: P2Y2R (D^97 ↦ E), RGE mutant (Homo sapiens, UniProt P41231, D97E); assay: Calcium mobilization; format: cell-based; conditions: 1321N1 cells
# P2Y2R (D^97 ↦ E), RGE mutant, sequence (P41231 whole entry D97E): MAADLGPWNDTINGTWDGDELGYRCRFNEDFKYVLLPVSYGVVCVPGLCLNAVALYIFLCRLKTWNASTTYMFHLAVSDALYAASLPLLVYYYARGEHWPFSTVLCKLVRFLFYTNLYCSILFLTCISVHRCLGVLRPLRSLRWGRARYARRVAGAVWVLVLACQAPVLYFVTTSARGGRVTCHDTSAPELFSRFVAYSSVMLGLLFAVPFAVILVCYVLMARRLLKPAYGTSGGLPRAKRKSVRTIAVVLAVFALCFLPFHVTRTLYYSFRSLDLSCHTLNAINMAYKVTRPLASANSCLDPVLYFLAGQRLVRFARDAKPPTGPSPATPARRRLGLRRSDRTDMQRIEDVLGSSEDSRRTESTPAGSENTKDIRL
# RGE mutant P2Y2R [6] = assay: FAK phosphorylation in 1321N1 transfectants; format: cell-based, human; conditions: 1 mM UTP after 30 min preincubation with 10 μM BAPTA-AM
# Outline: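 Serum-starved (24 h, 37°C) 1321N1 cells stably expressing HA-tagged P2Y2R constructs were preincubated 30 min with buffer or 10 μM BAPTA-AM, then stimulated with 1 mM UTP. Cells were lysed in RIPA buffer and FAK was immunoprecipitated. Tyrosine phosphorylation was detected by anti-phosphotyrosine immunoblot after 7.5% SDS-PAGE, with chemiluminescence read-out. Three to six experiments.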
# RGE mutant P2Y2R [7] = assay: ERK1/2 phosphorylation in 1321N1 transfectants; format: cell-based, human; conditions: 100 μM UTP after 30 min preincubation with 10 μM BAPTA-AM
# Outline: as §1
# wild-type P2Y2R [8] = assay: IP assay; format: cell-based, human; conditions: overnight treatment with peptide; not shown
# Outline: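 Wild-type P2Y2R 1321N1 transfectants were labelled 24 h with 2 μCi [3H]inositol (20 Ci/mmol) in serum-free, inositol-free DME. Cells were washed and held 30 min at 37°C in 30 mM LiCl buffer, then stimulated 10 min with UTP. Extraction used ice-cold 10% perchloric acid with neutralisation. Inositol phosphates were separated on Dowex columns and counted by liquid scintillation.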
# P2Y1R (wild-type) = P2Y1R (wild-type) (Meleagris gallopavo, UniProt P49652); assay: Calcium mobilization; format: cell-based, turkey; conditions: read-out: EC50 (for Ca^2+ mobilization); 1321N1 cells; mean ± SEM (n = 3)
# P2Y1R (wild-type), sequence (P49652 whole entry): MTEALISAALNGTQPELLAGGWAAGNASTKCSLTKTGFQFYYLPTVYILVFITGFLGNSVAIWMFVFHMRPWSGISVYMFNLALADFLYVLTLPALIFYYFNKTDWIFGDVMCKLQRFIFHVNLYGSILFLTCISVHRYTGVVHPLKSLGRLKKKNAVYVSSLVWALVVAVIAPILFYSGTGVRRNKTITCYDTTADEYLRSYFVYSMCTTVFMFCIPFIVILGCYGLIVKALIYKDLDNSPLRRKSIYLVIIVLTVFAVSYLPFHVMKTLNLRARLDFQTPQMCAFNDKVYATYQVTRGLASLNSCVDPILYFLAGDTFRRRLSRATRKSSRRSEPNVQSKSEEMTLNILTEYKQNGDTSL
# P2Y1R (D^116 ↦ E) = P2Y1R (D^116 ↦ E) (Meleagris gallopavo, UniProt P49652, D105E); assay: Calcium mobilization; format: cell-based, turkey; conditions: read-out: EC50 (for Ca^2+ mobilization); 1321N1 cells; mean ± SEM (n = 3)
# P2Y1R (D^116 ↦ E), sequence (P49652 whole entry D105E): as the sequence (P49652 whole entry) above, with D105E counted along it
# P2Y1R (D^121 ↦ E) = P2Y1R (D^121 ↦ E) (Meleagris gallopavo, UniProt P49652, D110E); assay: Calcium mobilization; format: cell-based, turkey; conditions: read-out: EC50 (for Ca^2+ mobilization); 1321N1 cells; mean ± SEM (n = 3)
# P2Y1R (D^121 ↦ E), sequence (P49652 whole entry D110E): as the sequence (P49652 whole entry) above, with D110E counted along it
# P2Y1R (F^119 ↦ R) = P2Y1R (F^119 ↦ R) (Meleagris gallopavo, UniProt P49652, F108R); assay: Calcium mobilization; format: cell-based, turkey; conditions: read-out: EC50 (for Ca^2+ mobilization); 1321N1 cells; mean ± SEM (n = 3)
# P2Y1R (F^119 ↦ R), sequence (P49652 whole entry F108R): as the sequence (P49652 whole entry) above, with F108R counted along it
# K562 cells = assay: Fluorescence-activated cell sorting of integrin surface expression; format: cell-based, human; conditions: overnight treatment with 100 nM PDBu
# [9] = system: K562 erythroleukemia cells; assay: Ligand-coated bead-binding assay; format: cell-based, human; conditions: number of beads bound per 100 cells; 1 h at 37°C; mean ± SEM
# [10] = overnight (18 h) with 100 μM peptide, 1 μM UTP 5 min
# [11] = overnight (18 h) with 100 μM peptide, 10 nM UTP 5 min
# [12] = shorter incubation periods than overnight, not shown
molecule,measurement,setting,value
RGES,Effect on P2Y2R-mediated FAK phosphorylation,wild-type P2Y2R [1]; [10],no effect
same,Effect on P2Y2R-mediated ERK1/2 phosphorylation,wild-type P2Y2R [2]; [11],no effect
human vitronectin (ligand),"adhesion index (AI, beads bound per 100 K562 cells) (beads bound per 100 cells)",[3],300
same,"adhesion index (AI, beads bound per 100 K562 cells) (beads bound per 100 cells)",[4],300
Nc1ncnc2c1ncn2[C@@H]1O[C@H](COP(=O)(O)OP(=O)(O)OP(=O)(O)O)[C@@H](O)[C@H]1O [ATP],EC50,"P2Y2R (wild-type); read-out: EC50 (for Ca^2+ mobilization), 1321N1 cells, mean ± SEM (n = 3)",850 ± 130 nM
same,EC50,"[5]; read-out: EC50 (for Ca^2+ mobilization), mean ± SEM (n = 3)",785000 ± 125000 nM
"O=C(O)CN(CC(=O)O)c1ccccc1OCCOc1ccccc1N(CC(=O)O)CC(=O)O [BAPTA, 1,2-bis(2-aminophenoxy)ethane-N,N,N′,N′-tetraacetic acid]",Effect on UTP-induced FAK phosphorylation,wild-type P2Y2R [1]; 1 mM UTP after 30 min preincubation with 10 μM BAPTA-AM,inhibited
same,Effect on UTP-induced FAK phosphorylation,RGE mutant P2Y2R [6],inhibited
same,Effect on UTP-induced ERK1/2 phosphorylation,wild-type P2Y2R [2]; 100 μM UTP after 30 min preincubation with 10 μM BAPTA-AM,partially inhibited
same,Effect on UTP-induced ERK1/2 phosphorylation,RGE mutant P2Y2R [7],not affected
RGDS,Effect on P2Y2R-mediated Ca^2+ mobilization,"P2Y2R (wild-type); overnight treatment with peptide, not shown",not inhibited
same,Effect on P2Y2R-mediated FAK phosphorylation,wild-type P2Y2R [1]; [10],inhibited
same,Effect on P2Y2R-mediated FAK phosphorylation,wild-type P2Y2R [1]; [12],did not cause inhibition
same,Effect on P2Y2R-mediated ERK1/2 phosphorylation,wild-type P2Y2R [2]; [11],inhibited
same,Effect on P2Y2R-mediated ERK1/2 phosphorylation,wild-type P2Y2R [2]; [12],did not cause inhibition
same,Effect on P2Y2R-mediated IP formation,wild-type P2Y2R [8],not inhibited
Nc1ncnc2c1ncn2[C@@H]1O[C@H](COP(=O)(O)OP(=O)(O)O)[C@@H](O)[C@H]1O [ADP],EC50,P2Y1R (wild-type),60 ± 10 nM
same,EC50,P2Y1R (D^116 ↦ E),60 ± 10 nM
same,EC50,P2Y1R (D^121 ↦ E),80 ± 10 nM
same,EC50,P2Y1R (F^119 ↦ R),2020 ± 270 nM
"CCCC(=O)O[C@@H]1[C@@H](C)[C@@]2(O)[C@@H](C=C(CO)C[C@]3(O)C(=O)C(C)=C[C@@H]23)[C@@H]2C(C)(C)[C@]12OC(=O)CCC [PDBu, phorbol dibutyrate]","Fluorescence intensity or percentage of cells stained by antiintegrin antibodies (α5, αVβ5, β3)",K562 cells,did not increase
pertussis toxin,Inhibition of Ca^2+ mobilization,"P2Y2R (wild-type); 200 ng/ml PTX overnight, 1 μM UTP, 1321N1 cells",30%
same,Effect on Ca^2+ mobilization,"[5]; 200 ng/ml PTX overnight, 100 μM UTP",insensitive
fibronectin,AI (adhesion index) of ligand-coated beads bound to K562 cells,[9],318 ± 14
B1,AI (adhesion index) of ligand-coated beads bound to K562 cells,[9],300 ± 28
